Results from ChEMBL document CHEMBL3585262, “(-)-α-Bisabolol, a Promising Oral Compound for the Treatment of Visceral Leishmaniasis” (J Nat Prod, 2015).
Active and inactive are the calls of the source. The calls are words filed in the database; no cut-off is given here.

Tests used:
[1] = (§1) Selectivity index, ratio of CC50 for mouse L929 cells to IC50 for Leishmania infantum MHOM/ES/2007/DP532JFJ; assay type: functional
[2] = (§2) Selectivity index, ratio of CC50 for mouse L929 cells to IC50 for Leishmania donovani MHOM/IN/00/LEM138; assay type: functional
[3] = (§3) Cytotoxicity against mouse L929 cells after 72 hrs by trypan blue assay; assay type: cell-based; settings: L929 cells
Outline: (§4)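 L929 fibroblasts were plated at 5 × 10^4/well in RPMI-1640 with 10% FBS at 37 °C, 5% CO2. They were exposed to 25–1000 μM compound, with diluent controls, for 72 h. Cells were mixed 1:1 with 0.4% trypan blue and live and dead cells counted in a hemocytometer. Survival was expressed relative to controls and CC50 approximated.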

[4] = tested on: Leishmania donovani; assay: Antileishmanial activity against Leishmania donovani MHOM/IN/00/LEM138 infected in mouse BMDM cells assessed as reduction in intracellular amastigotes after 48 hrs; assay type: functional, organism-based
Outline: (§5)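 Bone-marrow-derived macrophages from ICR (CD-1) mice, differentiated with L929-conditioned medium, plated 4 × 10^6 per well on coverslips and allowed to adhere 1 day. Infected with stationary-phase promastigotes at 10:1 parasite/macrophage, then exposed to 25–1000 μM for 48 h (0.5% DMSO). Giemsa-stained, infection percentage counted by microscopy. IC50 from linear regression of infection reduction; at least triplicate.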

[5] = tested on: Leishmania infantum; assay: Antileishmanial activity against Leishmania infantum MHOM/ES/2007/DP532JFJ infected in mouse BMDM cells assessed as reduction in intracellular amastigotes after 48 hrs; assay type: functional, organism-based; outline: as §5
[6] = tested on: L929; assay: as §3; assay type: cell-based; settings: l929, 72 h; outline: as §4
[7] = tested on: Leishmania infantum; assay: Antileishmanial activity against Leishmania infantum promastigotes infected in ICR (CD1) mouse assessed as reduction in parasite load in spleen at 104 mg Sb'v/kg, ip treated 28 days after infection for 14 days by real-time PCR relative to control; assay type: functional, organism-based
[8] = tested on: Leishmania infantum; assay: Antileishmanial activity against Leishmania infantum promastigotes infected in ICR (CD1) mouse assessed as parasite load in liver at 104 mg Sb'v/kg, ip dosed daily starting 28 days after infection for 14 days by real-time PCR; assay type: functional, organism-based
[9] = tested on: L929; assay: as §1; assay type: functional
[10] = tested on: L929; assay: as §2; assay type: functional
[11] = tested on: Leishmania infantum; assay: Antileishmanial activity against Leishmania infantum promastigotes infected in ICR (CD1) mouse assessed as parasite load in spleen at 104 mg Sb'v/kg, ip dosed daily starting 28 days after infection for 14 days by real-time PCR; assay type: functional, organism-based
[12] = tested on: Leishmania infantum; assay: Antileishmanial activity against Leishmania infantum promastigotes infected in ICR (CD1) mouse assessed as reduction in parasite load in liver at 104 mg Sb'v/kg, ip dosed daily starting 28 days after infection for 14 days by real-time PCR relative to control; assay type: functional, organism-based
[13] = tested on: Leishmania infantum; assay: Antileishmanial activity against Leishmania infantum MHOM/ES/2007/DP532JFJ infected in mouse BMDM cells assessed as reduction in infection at 150 uM after 48 hrs; assay type: functional
Outline: (§6)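 Mouse bone-marrow macrophages were differentiated with L929-conditioned medium and plated with coverslips. They were infected with stationary-phase promastigotes at a 10:1 parasite:macrophage ratio. Compound (25–1000 μM, 0.5% DMSO) was added for 48 h, at least in triplicate. Cells were Giemsa-stained and the percentage infected (≥1 amastigote) was counted by microscopy. Reduction was calculated relative to untreated or diluent wells.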

[14] = tested on: Mus musculus; assay: Toxicity in Balb/c mouse assessed as histological changes at 50 mg/kg, po; settings: in vivo
[15] = Cytotoxicity against mouse L929 cells assessed as survival rate at 25 to 250 uM after 72 hrs by trypan blue assay; assay type: cell-based; settings: read-out: Survival
Outline: (§7)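 Trypan Blue exclusion assay. BMDM (4 × 10^5/well) or L929 fibroblasts (5 × 10^4/well) incubated 72 h with 25–1000 μM compound, with DMSO diluent controls. Cells then mixed 1:1 with 0.4% Trypan Blue and live and dead cells counted in a hemocytometer. Survival ratio calculated against controls at each concentration.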

[16] = tested on: Leishmania infantum; assay: Antileishmanial activity against Leishmania infantum promastigotes infected in Balb/c mouse assessed as parasite load in liver at 200 mg/kg, po dosed daily starting 28 days after infection for 14 days by real-time PCR
[17] = tested on: Leishmania infantum; assay: Antileishmanial activity against Leishmania infantum promastigotes infected in Balb/c mouse assessed as parasite load in spleen at 200 mg/kg, po dosed daily starting 28 days after infection for 14 days by real-time PCR
[18] = tested on: Leishmania amazonensis; assay: Antileishmanial activity against Leishmania amazonensis MHOM/BR/76/MA-76 intracellular amastigotes infected in BALB/c mouse peritoneal macrophages incubated for 24 hrs by Giemsa staining based light microscopy; assay type: functional, organism-based; settings: MHOM/BR/76/MA-76, 24 h
[19] = tested on: Mus musculus; assay: Toxicity in ICR (CD1) mouse assessed as histological changes at 200 mg/kg, po; assay type: organism-based; settings: in vivo
Outline: (§8)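 Mice were given daily oral doses of 50, 200 or 1000 mg/kg in olive oil for 14 days, alongside a noninfected healthy reference group. Animals were weighed weekly and checked for stress, pain, cutaneous signs and diarrhea. After sacrifice, spleen and liver were weighed, plasma biochemical and enzymatic values were assessed, and tissue sections were examined by light microscopy.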

[20] = tested on: Leishmania donovani; assay: Antileishmanial activity against Leishmania donovani MHOM/IN/00/LEM138 infected in mouse BMDM cells assessed as reduction in infection at 150 uM after 48 hrs; assay type: functional; settings: MHOM/IN/00/LEM138, BMDM; outline: as §6
[21] = Toxicity in po dosed rat; assay type: organism-based; settings: in vivo
[22] = tested on: Leishmania infantum; assay: Antileishmanial activity against Leishmania infantum promastigotes infected in ICR (CD1) mouse assessed as reduction in parasite load in spleen at 200 mg/kg, po dosed daily starting 28 days after infection for 14 days by real-time PCR co-treated with 104 mg Sb'v/kg/day, ip meglumine antimoniate for 14 days; assay type: functional, organism-based
Outline: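 Female 4–6-week-old Balb/c mice received 10^7 stationary-phase L. infantum promastigotes ip, in groups of seven. From day 28 they were dosed orally each day for 14 days in olive oil; meglumine antimoniate 104 mg SbV/kg was given ip. Spleen and liver load was measured by L. infantum-specific qPCR in triplicate against a calibration curve, as parasites/mg, and reduction was taken versus untreated mice.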

[23] = tested on: Mus musculus; assay: Toxicity in Balb/c mouse assessed as changes in plasma biochemical changes at 50 and 200 mg/kg, po; settings: in vivo
[24] = tested on: Leishmania infantum; assay: Antileishmanial activity against Leishmania infantum promastigotes; assay type: functional, organism-based
[25] = tested on: Leishmania infantum; assay: Antileishmanial activity against Leishmania infantum promastigotes infected in Balb/c mouse assessed as reduction parasite load in liver at 50 mg/kg, po dosed daily starting 28 days after infection for 14 days by real-time PCR relative to control
[26] = tested on: Mus musculus; assay: Toxicity in ICR (CD1) mouse at 1000 mg/kg, po; assay type: organism-based; settings: in vivo; outline: as §8
[27] = Cytotoxicity against mouse L929 cells assessed as survival rate at 500 uM after 72 hrs by trypan blue assay; assay type: cell-based; settings: read-out: Survival; outline: as §7
[28] = Cytotoxicity against ICR(CD1) BMDM assessed as survival rate at 25 to 250 uM after 72 hrs by trypan blue assay; settings: mouse; outline: as §7
[29] = Cytotoxicity against mouse J774.G8 cells assessed as reduction in cell viability incubated for 24 hrs by MTT assay; assay type: cell-based
[30] = tested on: Leishmania infantum; assay: Antileishmanial activity against Leishmania infantum promastigotes infected in Balb/c mouse assessed as reduction parasite load in spleen at 50 mg/kg, po dosed daily starting 28 days after infection for 14 days by real-time PCR relative to control
[31] = Cytotoxicity against mouse L929 cells assessed as survival rate at 1000 uM after 72 hrs by trypan blue assay; assay type: cell-based; settings: read-out: Survival; outline: as §7
[32] = tested on: Mus musculus; assay: Toxicity in Balb/c mouse assessed as changes in plasma enzymatic changes at 50 and 200 mg/kg, po; settings: in vivo
[33] = Cytotoxicity against human skin fibroblast cells; assay type: cell-based
[34] = Leishmania donovani, MHOM/IN/00/LEM138, BMDM, 48 h
[35] = Leishmania infantum, MHOM/ES/2007/DP532JFJ, BMDM, 48 h

Compound: N=C(N)c1ccc(OCCCCCOc2ccc(C(=N)N)cc2)cc1.O=S(=O)(O)CCO
- Ratio CC50/IC50 [1]: 4
- Ratio CC50/IC50 [2]: 7
- CC50 at 72 h [3]: 6.1 µM
- IC50 [4, 34]: 0.88 µM
- IC50 [5, 35]: 1.5 µM

Compound: MEGLUMINE ANTIMONATE [listing 1 of 2 here]
- CC50 [6]: 273 µM
- IC50 ([4]; bmdm): 96.4 µM
- IC50 ([5]; bmdm): 144 µM

Compound: MEGLUMINE ANTIMONATE [listing 2 of 2 here]
- inhibition [7]: inactive
- inhibition [8]: Active
- Ratio CC50/IC50 [9]: 2
- Ratio CC50/IC50 [10]: 3
- inhibition [11]: Active
- Activity [12]: Active

Compound: CC(C)=CCC[C@@](C)(O)[C@@H]1CC=C(C)CC1
- inhibition at 150 µM [13]: 85%
- Activity [14]: Non-toxic
- viability at 72 h, up to 250 µM [15]: 100%
- inhibition [16]: Active
- inhibition [17]: Active
- Ratio CC50/IC50 [1]: >17
- IC50 [18]: 48 µM
- Activity [19]: Non-toxic
- inhibition at 150 µM [20]: 89%
- Ratio CC50/IC50 [2]: >25
- CC50 at 72 h [3]: > 1000 µM
- LD50 [21]: 14000 mg/kg
- inhibition [22]: inactive
- IC50 [4, 34]: 39.4 µM
- Activity [23]: Non-toxic
- IC50 [24]: 49 µM
- IC50 [5, 35]: 56.9 µM
- inhibition [25]: Active
- Activity [26]: Non-toxic
- viability at 72 h, 500 µM [27]: 86.7%
- Activity [28]: Non-toxic
- CC50 at 24 h [29]: 452 µM
- inhibition [30]: Active
- viability at 72 h, 1000 µM [31]: 62.3%
- Activity [32]: Non-toxic
- CC50 [33]: > 150 µM
